Compounds with a hit are over-represented: about 3.5% of the library has one in this group of screens.
rRNA inh HTS: selective bacterial rRNA inhibition in E. coli | E. coli WT GFP vs humanized-ribosome RFP mutants, fluorescence, 24 h; active compounds read low; DMSO median 0, no signal -100 | GFP signal change (wild-type ribosome), % (test concentration not listed) | 350,000 compounds, 1.6% hits | AID 720706;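 active = significant combined selectivity score with lowered wild-type GFP, culture density cut under 30%, mutant RFP and density less affected; inactive = any of these conditions unmet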
FN deposition inh: fibronectin deposition inhibition; 350,000 compounds, 0.086% hits; inhibition, % at 12.6 µM; AID 743247; AH1F fibroblasts, Alexa488-fibronectin deposition fluorescence, overnight;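 active = mean inhibition across replicates of 30% or more, regardless of how many single replicates reach that level; inconclusive = mean under 30% yet at least half of replicates reach 30%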
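Measured by – fluorescence 485/525 nm · System – AH1F fibroblast monolayer, labelled fibronectin deposition · Amount – 10000 cells per well · Buffer or medium – serum-reduced DMEM (2% serum) · Doses – single dose, pinned · Also added – fluorescent fibronectin at 24 nM final · Schedule – 1 h cell attachment, overnight exposure to compound and label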
PglD DTNB: blocks C. jejuni PglD acetyltransferase activity. purified PglD enzyme, DTNB colorimetric CoA detection. inhibition, % at 12.5 µM. 360,000 compounds, 0.098% hits. AID 602405; in the data active = inhibition above about 16%, passing the limit was not always enough; inconclusive = no clear call, values can overlap the other calls
DENV2 CPE: inhibitors of DENV2 cytopathic effect. DENV2-infected cells, cytopathic effect rescue, plate reader. CPE inhibition, % at 9.99 µM. 350,000 compounds, 1.7% hits; in the data active = CPE inhibition above about 20%, passing the limit was not always enough; inconclusive = no clear call, values can overlap the other calls; tested in BHK-21 cells
Env fusion inh: HIV envelope-mediated fusion inhibition; inhibition, % at 12.3 µM; AID 651610; HeLa-JRFL Env/CEM21 cell fusion, luciferase; 360,000 compounds, 1.1% hits;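 active = mean replicate inhibition score of at least 50 and every replicate individually at or above 50; inconclusive = only one of the two criteria met; inactive = mean below 50 and not all replicates reaching 50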
PGC1a acetyl inh: lowers PGC1a acetylation signal in U2OS cells. AlphaScreen anti-acetyl-lysine; with virally co-expressed GCN5 acetyltransferase. inhibition, % at 15.6 µM. 350,000 compounds, 0.17% hits. AID 651687;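 active = every replicate shows inhibition of at least 40%; inconclusive = mean inhibition at least 40% but some replicate below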
Numbers stand for hits; . = inactive; ? = inconclusive; / = no result given; ! = a repeat was not active; [ ] = dose if it differs, or a comment.

SMILES	rRNA inh HTS	FN deposition inh	PglD DTNB	DENV2 CPE	Env fusion inh	PGC1a acetyl inh
COc1ccc(OCc2cc(C(=O)N3CCSCC3)no2)c(Cl)c1	-28.9	.	.	.	.	.
CCCC#Cc1ccc2c(c1)O[C@H](CN(C)Cc1ccc3c(c1)OCO3)[C@H](C)CN([C@H](C)CO)S2(=O)=O	.	.	.	.	56[16.7 µM]	.
C[C@@H]1CN([C@H](C)CO)C(=O)c2cc(-c3cccnc3)cnc2O[C@H]1CN(C)C(=O)Nc1ccc(F)cc1	.	/	.	.	.	.
c1ccc(CNc2nc(-c3cccnc3)nc3ccccc23)cc1	.	.	.	.	.	.
Cc1ccc(S(=O)(=O)N2CCCc3ccccc32)cc1	.	.	.	.	.	.
COCC(=O)Nc1ccc2c(c1)C(=O)N(C)C[C@@H](OC)[C@H](C)CN(C(C)=O)[C@H](C)CO2	.	.	.	102	85[16.7 µM]	.
CNC[C@@H](CC1CCCCC1)NC[C@H](CC(C)C)NCCc1cccc(C(F)(F)F)c1	.	62	.	?	93	88
Oc1cccc(C=NN=C2c3ccccc3-c3ccccc32)c1	-34	.	/	.	.	/
CC(C)NC(=O)Nc1ccc2c(c1)C(=O)N(C)[C@H]1CC[C@H](CC(=O)Nc3ccccc3F)O[C@@H]1CO2	.	.	.	.	.	.
c1cc(-c2ccc(C3[C@H]4CNC[C@@H]3N4CC3CCCCC3)cc2)ccn1 (stereo partly drawn)	.	.	/	46!	/	.
CC(=O)c1ccc(-n2ccnc2)cc1	.	.	/	?	.	.
CO[C@@H]1CN(C)C(=O)c2ccc(NS(=O)(=O)CC(F)(F)F)cc2OC[C@@H](C)N(C(=O)c2ccc3c(c2)OCO3)C[C@@H]1C	.	.	/	/	65[16.7 µM]	.
CCOC(=O)[C@@H]1[C@H]2COc3ccc(Br)cc3[C@@H]2N2C(=O)N(c3cccc(F)c3)C(=O)[C@@]12C	.	.	.	93.3	75.2	/
O=C(Nc1ccccc1)N(CCCN1CCOCC1)Cc1cccs1	.	.	.	.	.	.
C[C@H](CO)N1C[C@H](C)[C@H](CN(C)Cc2ccc(C(=O)O)cc2)Oc2ccc(NS(=O)(=O)c3cn(C)cn3)cc2C1=O	.	/	.	41	/	.
CN(C)C(=O)C[C@H]1CC[C@@H]2[C@H](COc3ccc(NC(=O)c4ccc(F)cc4)cc3C(=O)N2C)O1	.	.	.	.	.	/
O=C(Nc1ccc2c(c1)CCC2)c1cccc(OC(F)F)c1	-24.1	.	.	.	.	.
COc1ccccc1NS(=O)(=O)c1cc([N+](=O)[O-])ccc1N/N=C/c1c[nH]c2ccccc12	/	.	.	/	.	.
COc1ccccc1C1NC(=O)NC(C)=C1C(=O)OCc1ccccc1 (stereo not drawn)	-23	.	.	.	.	/
O=C(COCC(=O)Nc1cccc(C(F)(F)F)c1)Nc1cccc(C(F)(F)F)c1	/	/	.	/	?	.
O=C(Nc1ccc(F)cc1)N1C[C@H]2[C@@H](c3ccccc31)[C@H](CO)N2C(=O)Cc1cccnc1	.	/	.	.	/	.
COc1ccc(S(=O)(=O)Nc2ccc3c(c2)CC(=O)N([C@H](C)CO)C[C@H](C)[C@H](CN(C)S(=O)(=O)c2cccs2)O3)cc1	.	.	.	?	62.1[16.7 µM]	.
CCOC(=O)c1cnc(SCC(=O)Nc2cc(OC)ccc2OC)nc1N	/	.	.	/	74	.
Cc1cc(/C=C\c2ccc3cc(N(C)C)ccc3[n+]2C)c(C)n1-c1ccccc1	/	/	.	/	/	67.6
O=C1c2ccccc2C(c2nnnn2-c2ccc3c(c2)OCCO3)N1CCc1ccccc1F (stereo not drawn)	-34	.	/	.	.	/
SMILES	rRNA inh HTS	FN deposition inh	PglD DTNB	DENV2 CPE	Env fusion inh	PGC1a acetyl inh
CC(C)C(=O)Nc1cccc(COc2ccc(CN(Cc3ccccc3)C(=O)OC(C)(C)C)cc2)c1	.	.	.	.	58	.
C[C@H]1CN([C@@H](C)CO)C(=O)c2cc(NC(=O)Cc3cn(C)c4ccccc34)ccc2O[C@H]1CN(C)Cc1ccc(C(=O)O)cc1	.	/	.	.	/	.
C[n+]1c(/C=C/c2ccc(O)cc2)ccc2ccccc21	.	.	.	.	.	.
CC(C)NC(=O)N[C@@H]1CC[C@H](CCNC(=O)C2CC2)O[C@@H]1CO	.	.	.	.	.	.
C/C(=N\N=C(/N)SC1CC(=O)N(c2ccc(Cl)c(Cl)c2)C1=O)c1cccs1 (stereo not drawn)	-38.7	/	.	.	/	.
N#C[C@H]1[C@@H](c2ccccc2C2=CCCCC2)[C@@H](CO)N1C(=O)NC1CCCCC1	.	.	/	?	/	.
CCOC(=O)[C@]12CCCC=C1N(Cc1ccco1)C(=O)[C@H](CC(=O)N1CCC(c3ccccc3)CC1)C2	.	.	/	38.2	.	/

Assay outcomes: PubChem, Broad Institute
